Key:
Mus musculus [1] = test: Anti-neoplastic effect in estrogen and progesterone receptor positive hormone-dependent postmenopausal human mammary carcinoma bearing mice at 2.5 mg/kg/day; format: functional
Method in brief: (§1)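 Human ER- and PR-positive, hormone-dependent postmenopausal mammary carcinoma, serially transplanted in NMRI nu/nu mice (castrated females or males, about 25 g, 6–7 weeks old, 10–12 per group). Drug given sc in olive oil 6 times/week; controls received vehicle for 4–6 weeks. Two tumor diameters measured weekly. Size is relative to treatment start (=1), averaged after 4 weeks. Compared with controls at α ≤ 0.05.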

[2] = biological target: Estrogen receptor (Bos taurus) (UniProt Q9XSB5+P49884); test: Binding affinity against Estrogen receptor in calf-uterine cytosol relative to 17-beta-estradiol using [3H]estradiol.; format: protein assay
Method in brief: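 Calf uterine cytosol was incubated with [3H]estradiol and six concentrations of unlabeled competitor at 4 °C for 16 h. Incubation was stopped with dextran-coated charcoal; after centrifugation, supernatant radioactivity was counted. The concentrations of estradiol and of test compound giving 50% displacement were read from a semilog plot. Relative binding affinity = [E2]/[I] × 100.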

Mus musculus [3] = test: Anti-neoplastic effect in estrogen and progesterone receptor positive hormone-dependent postmenopausal human mammary carcinoma bearing mice at 3.4 mg/kg/day; format: functional; method in brief: as §1
Rattus norvegicus [4] = test: Percent unchanged tumor size in DMBA-induced hormone-dependent mammary carcinoma bearing rats at 1.71 mg/kg/day; format: functional
Method in brief: (§2)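 Female Sprague-Dawley rats received one 20 mg DMBA dose by gastric intubation at age 50 days. About 4 weeks later, rats with at least one tumor over 140 mm² were grouped in tens. Drug given sc in olive oil 6 times/week. Read-outs were tumors classed as complete remission, partial remission, no change or progression, plus % change in tumor area and in body weight.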

Rattus norvegicus [5] = test: Percent unchanged tumor size in DMBA-induced hormone-dependent mammary carcinoma bearing rats at 0.85 mg/kg/day; format: functional; method in brief: as §2
Rattus norvegicus [6] = test: Percent change in tumor area in DMBA-induced hormone-dependent mammary carcinoma bearing rats at 6.83 mg/kg/day; format: functional; method in brief: as §2
Rattus norvegicus [7] = test: Percent change in tumor area in DMBA-induced hormone-dependent mammary carcinoma bearing rats at 1.71 mg/kg/day; format: functional; method in brief: as §2
Rattus norvegicus [8] = test: Percent tumor progression in DMBA-induced hormone-dependent mammary carcinoma bearing rats at 6.83 mg/kg/day; format: functional; method in brief: as §2
Rattus norvegicus [9] = test: Percent complete remission in DMBA-induced hormone-dependent mammary carcinoma bearing rats at 1.71 mg/kg/day; format: functional; method in brief: as §2
Rattus norvegicus [10] = test: Percent unchanged tumor size in DMBA-induced hormone-dependent mammary carcinoma bearing rats at 6.83 mg/kg/day; format: functional; method in brief: as §2
Rattus norvegicus [11] = test: Percent complete remission in DMBA-induced hormone-dependent mammary carcinoma bearing rats at 0.85 mg/kg/day; format: functional; method in brief: as §2
Rattus norvegicus [12] = test: Percent change in body weight in DMBA-induced hormone-dependent mammary carcinoma bearing rats at 6.83 mg/kg/day; format: functional; method in brief: as §2
Rattus norvegicus [13] = test: Percent change in tumor area in DMBA-induced hormone-dependent mammary carcinoma bearing rats at 0.85 mg/kg/day; format: functional; method in brief: as §2
Rattus norvegicus [14] = test: Percent change in body weight in DMBA-induced hormone-dependent mammary carcinoma bearing rats at 1.71 mg/kg/day; format: functional; method in brief: as §2
Rattus norvegicus [15] = test: Percent partial remission in DMBA-induced hormone-dependent mammary carcinoma bearing rats at 1.71 mg/kg/day; format: functional; method in brief: as §2
Rattus norvegicus [16] = test: Percent complete remission in DMBA-induced hormone-dependent mammary carcinoma bearing rats at 6.83 mg/kg/day; format: functional; method in brief: as §2
Rattus norvegicus [17] = test: Percent partial remission in DMBA-induced hormone-dependent mammary carcinoma bearing rats at 6.83 mg/kg/day; format: functional; method in brief: as §2
Rattus norvegicus [18] = test: Percent change in body weight in DMBA-induced hormone-dependent mammary carcinoma bearing rats at 0.85 mg/kg/day; format: functional; method in brief: as §2
Rattus norvegicus [19] = test: Percent tumor progression in DMBA-induced hormone-dependent mammary carcinoma bearing rats at 0.85 mg/kg/day; format: functional; method in brief: as §2
Rattus norvegicus [20] = test: Percent tumor progression in DMBA-induced hormone-dependent mammary carcinoma bearing rats at 1.71 mg/kg/day; format: functional; method in brief: as §2
Rattus norvegicus [21] = test: Percent partial remission in DMBA-induced hormone-dependent mammary carcinoma bearing rats at 0.85 mg/kg/day; format: functional; method in brief: as §2
Mus musculus [22] = test: Anti-neoplastic effect in estrogen and progesterone receptor positive hormone-dependent postmenopausal human mammary carcinoma bearing mice at 3 mg/kg/day; format: functional; method in brief: as §1
Mus musculus [23] = test: Anti-neoplastic effect in estrogen and progesterone receptor positive hormone-dependent postmenopausal human mammary carcinoma bearing mice at 2.2 mg/kg/day; format: functional; method in brief: as §1

CC/C(=C(/c1ccccc1)c1ccc(OC(C)=O)cc1)c1ccccc1
Tumor size (Mus musculus [1]): 1.24
RBA [2]: 5.7%

CC/C(=C(/c1ccc(OC(C)=O)cc1)c1cccc(OC(C)=O)c1)c1cccc(OC(C)=O)c1
RBA [2]: 1.8%
Tumor size (Mus musculus [3]): 2.44

CC/C(=C(\c1ccc(OC(C)=O)cc1)c1cccc(OC(C)=O)c1)c1ccc(OC(C)=O)cc1
RBA [2]: 3%
Tumor size (Mus musculus [3]): 2.04

CCC(=C(c1cccc(OC(C)=O)c1)c1cccc(OC(C)=O)c1)c1cccc(OC(C)=O)c1
Tumors (Rattus norvegicus [4]): 37%
RBA [2]: 1.5%
Tumors (Rattus norvegicus [5]): 44%
Change (Rattus norvegicus [6]): 54%
Change (Rattus norvegicus [7]): 78%
Tumors (Rattus norvegicus [8]): 35%
Change (Rattus norvegicus [9]): 3%
Tumors (Rattus norvegicus [10]): 30%
Tumors (Rattus norvegicus [11]): 2%
Change (Rattus norvegicus [12]): 3.6%
Change (Rattus norvegicus [13]): 102%
Change (Rattus norvegicus [14]): 3.2%
Tumors (Rattus norvegicus [15]): 16%
Change (Rattus norvegicus [16]): 5%
Tumors (Rattus norvegicus [17]): 30%
Change (Rattus norvegicus [18]): 5.2%
Tumors (Rattus norvegicus [19]): 40%
Tumors (Rattus norvegicus [20]): 44%
Tumors (Rattus norvegicus [21]): 14%
Tumor size (Mus musculus [3]): 2.12

CC/C(=C(\c1ccc(OC(C)=O)cc1)c1cccc(OC(C)=O)c1)c1cccc(OC(C)=O)c1
RBA [2]: 2.7%
Tumor size (Mus musculus [3]): 1.69

CCC(=C(c1ccccc1)c1ccccc1)c1ccc(OC(C)=O)cc1
Tumor size (Mus musculus [1]): 1.12
RBA [2]: 3.8%

CC/C(=C(\c1ccccc1)c1cccc(OC(C)=O)c1)c1cccc(OC(C)=O)c1
RBA [2]: 0.2%
Tumor size (Mus musculus [22]): 2.36

CCC(=C(c1ccccc1)c1ccccc1)c1cccc(OC(C)=O)c1
Tumor size (Mus musculus [1]): 1.04
RBA [2]: 1.5%

CCC(=C(c1ccccc1)c1ccccc1)c1ccccc1
RBA [2]: 0.8%
Tumor size (Mus musculus [23]): 1.61

CC/C(=C(/c1ccccc1)c1cccc(OC(C)=O)c1)c1cccc(OC(C)=O)c1
RBA [2]: 1.1%
Tumor size (Mus musculus [22]): 1.35

CC/C(=C(\c1ccccc1)c1ccc(OC(C)=O)cc1)c1ccc(OC(C)=O)cc1
RBA [2]: 1%
Tumor size (Mus musculus [22]): 1.39

CCC(=C(c1cccc(OC(C)=O)c1)c1cccc(OC(C)=O)c1)c1ccccc1
RBA [2]: 1.2%
Tumor size (Mus musculus [22]): 2.4

CC/C(=C(\c1ccccc1)c1ccc(OC(C)=O)cc1)c1ccccc1
Tumor size (Mus musculus [1]): 1.3
RBA [2]: 2%

CC/C(=C(/c1ccccc1)c1ccc(OC(C)=O)cc1)c1ccc(OC(C)=O)cc1
RBA [2]: 5.9%
Tumor size (Mus musculus [22]): 0.83

CC/C(=C(/c1ccccc1)c1cccc(OC(C)=O)c1)c1ccccc1
Tumor size (Mus musculus [1]): 2.12
RBA [2]: 0.7%

CCC(=C(c1ccc(OC(C)=O)cc1)c1ccc(OC(C)=O)cc1)c1ccccc1
RBA [2]: 6.8%
Tumor size (Mus musculus [22]): 0.81

CC/C(=C(\c1ccccc1)c1cccc(OC(C)=O)c1)c1ccccc1
Tumor size (Mus musculus [1]): 2.41
RBA [2]: 0.3%

CCC(=C(c1ccc(OC(C)=O)cc1)c1ccc(OC(C)=O)cc1)c1ccc(OC(C)=O)cc1
RBA [2]: 4.2%
Tumor size (Mus musculus [3]): 1.52

Reference: ChEMBL document CHEMBL1122131, “1,1,2-triphenylbut-1-enes: relationship between structure, estradiol receptor affinity, and mammary tumor inhibiting properties” (1982)
